Results as given in ChEMBL document CHEMBL4396883, “Discovery of CDK5 Inhibitors through Structure-Guided Approach” (ACS Med Chem Lett, 2019).
Calls of active or inactive are those of the source. The calls are words filed in the database; no cut-off is given here.

Tests used:
[1] = target: Cyclin-dependent kinase 5 (Homo sapiens) (UniProt Q00535); assay: Inhibition of CDK5 in human MV4-11 cells assessed as increase in p27KIP1 level at 5 to 10 uM measured after 24 hrs incubation by Western blot analysis; format: cell-based
Sequence of Cyclin-dependent kinase 5 (Homo sapiens) (Q00535 whole entry, looked up): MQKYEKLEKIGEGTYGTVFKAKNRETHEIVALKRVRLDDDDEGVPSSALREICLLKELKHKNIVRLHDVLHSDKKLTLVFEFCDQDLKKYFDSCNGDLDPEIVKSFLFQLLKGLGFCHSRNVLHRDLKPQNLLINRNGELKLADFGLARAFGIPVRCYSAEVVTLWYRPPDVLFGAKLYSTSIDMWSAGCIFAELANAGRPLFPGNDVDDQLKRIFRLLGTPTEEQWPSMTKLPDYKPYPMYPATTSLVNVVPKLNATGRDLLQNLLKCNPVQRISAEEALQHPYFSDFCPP
Procedure, shortened: (§1)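 Cells treated for 24 h; lysates immunoblotted for pAkt (S473), pRB (S780), cyclin D1, p27KIP1, and cleaved caspase 3 and 7 (MOLM-13); at least two independent repeats.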

[2] = target: Cyclin-dependent kinase 5 (Homo sapiens) (UniProt Q00535); assay: Inhibition of CDK5 in human MOLM13 cells assessed as increase in p27KIP1 level at 5 to 10 uM measured after 24 hrs incubation by Western blot analysis; format: cell-based; procedure, shortened: as §1
[3] = target: Cyclin-dependent kinase 5 (Homo sapiens) (UniProt Q00535); assay: Inhibition of CDK5 in human MV4-11 cells assessed as decrease in cyclin D1 level at 5 to 10 uM measured after 24 hrs incubation by Western blot analysis; format: cell-based; procedure, shortened: as §1
[4] = target: Cyclin-dependent kinase 5 (Homo sapiens) (UniProt Q00535); assay: Inhibition of CDK5 in human MOLM13 cells assessed as decrease in cyclin D1 level at 5 to 10 uM measured after 24 hrs incubation by Western blot analysis; format: cell-based; procedure, shortened: as §1
[5] = target: CDK2/Cyclin A2 (Homo sapiens) (UniProt P24941+P20248); assay: Inhibition of recombinant full length N-terminal GST tagged human CDK2/CyclinA expressed in baculovirus infected sf9 cells using histone H1 as substrate at 10 uM measured after 30 mins in presence of ATP by ADP-Glo kinase assay relative to control
CDK2/Cyclin A2 = CDK2/Cyclin A2 (Homo sapiens, UniProt P24941); assay: Inhibition of recombinant full length N-terminal GST tagged human CDK2/CyclinA expressed in baculovirus infected sf9 cells using histone H1 as substrate measured after 30 mins in presence of ATP by ADP-Glo kinase assay
Procedure, shortened: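 CDK2/cyclin A kinase inhibition; Ki values from the average of at least two experiments.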

[6] = target: Cyclin-dependent kinase 5/CDK5 activator 1 (Homo sapiens, UniProt Q00535); assay: Inhibition of recombinant full length N-terminal GST tagged human CDK5/p25 expressed in baculovirus infected sf9 cells using histone H1 as substrate measured after 60 mins in presence of ATP by ADP-Glo kinase assay; format: cell-based
Sequence of Cyclin-dependent kinase 5/CDK5 activator 1 (Q00535 whole entry): as the sequence (Q00535 whole entry, looked up) above
Sequence of Cyclin-dependent kinase 5/CDK5 activator 1 (Q15078 whole entry, further chain): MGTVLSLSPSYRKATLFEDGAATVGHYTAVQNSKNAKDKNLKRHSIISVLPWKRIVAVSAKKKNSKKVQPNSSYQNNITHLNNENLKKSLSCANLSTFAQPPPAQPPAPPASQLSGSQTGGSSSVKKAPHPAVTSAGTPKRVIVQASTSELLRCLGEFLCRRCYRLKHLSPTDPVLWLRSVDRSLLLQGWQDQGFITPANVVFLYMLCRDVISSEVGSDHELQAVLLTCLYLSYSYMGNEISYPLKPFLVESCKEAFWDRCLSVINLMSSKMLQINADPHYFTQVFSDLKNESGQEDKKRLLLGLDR

[7] = target: Cyclin-dependent kinase 1/cyclin B1 (Homo sapiens, UniProt P06493); assay: Inhibition of CDK1/CyclinB1 (unknown origin) using histone H1 (GGGPATPKKAKKL) as substrate incubated for 80 mins in presence of ATP by ADP-Glo kinase assay; format: protein-complex assay
Sequence of Cyclin-dependent kinase 1/cyclin B1 (P06493 whole entry, the tested form may be a part): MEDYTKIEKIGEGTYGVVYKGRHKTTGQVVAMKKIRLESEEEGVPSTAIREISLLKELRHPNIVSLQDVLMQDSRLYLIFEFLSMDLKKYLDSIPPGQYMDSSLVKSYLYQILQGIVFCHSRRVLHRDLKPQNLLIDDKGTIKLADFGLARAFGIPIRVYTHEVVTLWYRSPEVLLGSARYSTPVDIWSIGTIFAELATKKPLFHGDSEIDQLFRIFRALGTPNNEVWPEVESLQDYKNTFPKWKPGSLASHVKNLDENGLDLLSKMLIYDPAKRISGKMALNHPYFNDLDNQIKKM
Sequence of Cyclin-dependent kinase 1/cyclin B1 (P14635 whole entry, further chain, the tested form may be a part): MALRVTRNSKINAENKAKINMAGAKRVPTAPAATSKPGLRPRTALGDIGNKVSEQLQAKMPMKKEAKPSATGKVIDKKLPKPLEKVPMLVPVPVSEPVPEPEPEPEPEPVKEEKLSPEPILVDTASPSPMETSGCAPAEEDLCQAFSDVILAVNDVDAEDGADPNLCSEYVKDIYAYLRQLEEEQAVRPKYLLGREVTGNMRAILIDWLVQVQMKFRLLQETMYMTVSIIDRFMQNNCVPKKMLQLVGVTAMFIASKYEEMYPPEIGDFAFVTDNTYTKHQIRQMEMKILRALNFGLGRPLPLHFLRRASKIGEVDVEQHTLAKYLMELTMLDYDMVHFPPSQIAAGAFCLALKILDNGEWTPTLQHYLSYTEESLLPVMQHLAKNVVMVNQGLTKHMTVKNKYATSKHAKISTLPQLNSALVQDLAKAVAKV

[8] = target: Cyclin-dependent kinase 4/cyclin D1 (Homo sapiens, UniProt P11802); assay: Inhibition of human recombinant N-terminal GST-tagged CDK4 (S4-E303 residues)/Cyclin D1 (Q4-I295 residues) expressed in sf9 cells using RB-CTF as substrate incubated for 90 mins in presence of ATP by ADP-Glo kinase assay
Sequence of Cyclin-dependent kinase 4/cyclin D1 (P11802 whole entry, the tested form may be a part): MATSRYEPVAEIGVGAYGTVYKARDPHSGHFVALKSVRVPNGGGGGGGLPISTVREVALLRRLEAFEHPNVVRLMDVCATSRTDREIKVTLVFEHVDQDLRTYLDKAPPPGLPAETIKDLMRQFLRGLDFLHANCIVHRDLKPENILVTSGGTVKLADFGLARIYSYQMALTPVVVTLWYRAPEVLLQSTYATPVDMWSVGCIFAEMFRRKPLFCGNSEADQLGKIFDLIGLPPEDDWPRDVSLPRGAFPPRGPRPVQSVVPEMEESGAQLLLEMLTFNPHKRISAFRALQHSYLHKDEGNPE
Sequence of Cyclin-dependent kinase 4/cyclin D1 (P24385 whole entry, further chain, the tested form may be a part): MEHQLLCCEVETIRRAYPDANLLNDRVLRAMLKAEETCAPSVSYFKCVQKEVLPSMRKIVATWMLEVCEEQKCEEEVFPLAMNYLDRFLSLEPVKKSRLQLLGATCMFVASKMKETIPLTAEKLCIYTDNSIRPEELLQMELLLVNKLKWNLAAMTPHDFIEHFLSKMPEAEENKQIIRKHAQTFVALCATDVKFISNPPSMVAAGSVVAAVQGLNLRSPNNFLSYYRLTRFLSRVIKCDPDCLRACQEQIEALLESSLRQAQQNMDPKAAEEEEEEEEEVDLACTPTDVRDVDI

[9] = target: Cyclin-dependent kinase 2/cyclin E1 (Homo sapiens, UniProt P24941); assay: Inhibition of CDK2/Cyclin E (unknown origin) incubated for 30 to 120 mins in presence of ATP by ADP-Glo kinase assay; format: protein-complex assay
CDK7/Cyclin H/MNAT1 = CDK7/Cyclin H/MNAT1 (Homo sapiens, UniProt P50613); assay: Inhibition of CDK7/cyclinH/MAT1 (unknown origin) using RBER-IRStide as substrate incubated for 120 mins in presence of ATP by ADP-Glo kinase assay; format: protein-complex assay
Sequence of CDK7/Cyclin H/MNAT1 (P51946 whole entry): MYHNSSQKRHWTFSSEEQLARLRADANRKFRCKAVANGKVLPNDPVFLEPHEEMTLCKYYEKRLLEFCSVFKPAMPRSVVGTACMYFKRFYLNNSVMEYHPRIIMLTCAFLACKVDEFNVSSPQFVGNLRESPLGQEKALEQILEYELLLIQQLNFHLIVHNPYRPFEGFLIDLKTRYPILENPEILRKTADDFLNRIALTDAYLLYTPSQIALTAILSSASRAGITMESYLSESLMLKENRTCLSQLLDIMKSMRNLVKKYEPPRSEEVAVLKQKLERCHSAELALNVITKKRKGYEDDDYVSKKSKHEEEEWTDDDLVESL
Sequence of CDK7/Cyclin H/MNAT1 (P50613 whole entry): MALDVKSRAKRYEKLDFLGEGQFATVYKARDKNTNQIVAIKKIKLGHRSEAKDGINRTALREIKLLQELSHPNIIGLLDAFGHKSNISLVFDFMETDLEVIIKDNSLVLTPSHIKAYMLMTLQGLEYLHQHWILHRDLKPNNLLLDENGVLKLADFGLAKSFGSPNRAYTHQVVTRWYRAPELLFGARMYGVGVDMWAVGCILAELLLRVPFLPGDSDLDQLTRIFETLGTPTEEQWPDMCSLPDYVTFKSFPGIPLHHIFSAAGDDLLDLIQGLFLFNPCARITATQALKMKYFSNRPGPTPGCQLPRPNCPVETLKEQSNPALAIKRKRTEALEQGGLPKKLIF
Sequence of CDK7/Cyclin H/MNAT1 (P51948 whole entry, further chain): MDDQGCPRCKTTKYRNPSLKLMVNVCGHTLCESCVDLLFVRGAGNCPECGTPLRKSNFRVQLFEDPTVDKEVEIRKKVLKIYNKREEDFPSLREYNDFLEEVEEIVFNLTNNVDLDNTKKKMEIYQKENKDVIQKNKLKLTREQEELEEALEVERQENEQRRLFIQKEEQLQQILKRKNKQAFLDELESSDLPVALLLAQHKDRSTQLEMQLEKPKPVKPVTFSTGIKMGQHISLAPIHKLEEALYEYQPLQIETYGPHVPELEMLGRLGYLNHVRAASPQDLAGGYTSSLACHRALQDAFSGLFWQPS

MV4-11 [10] = assay: Antiproliferative activity against human MV4-11 cells assessed as growth inhibition measured after 72 hrs by resazurin assay; format: functional; details: MV4-11, 72 h
Procedure, shortened: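 Leukemia cells exposed to compound for 72 h; viability read by resazurin reduction. GI50 (concentration giving 50% inhibition of proliferation) reported as mean ± SD of three independent experiments.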

[11] = target: Receptor-type tyrosine-protein kinase FLT3 (Homo sapiens, UniProt P36888, ITD); assay: Inhibition of human recombinant full length GST-fused/His-tagged FLT3 ITD mutant expressed in Sf9 cells using poly (Glu,Tyr) as substrate incubated for 80 mins in presence of ATP by ADP-Glo kinase assay
Sequence of Receptor-type tyrosine-protein kinase FLT3 (P36888 whole entry, looked up, stated change not applied, the tested form may be a part): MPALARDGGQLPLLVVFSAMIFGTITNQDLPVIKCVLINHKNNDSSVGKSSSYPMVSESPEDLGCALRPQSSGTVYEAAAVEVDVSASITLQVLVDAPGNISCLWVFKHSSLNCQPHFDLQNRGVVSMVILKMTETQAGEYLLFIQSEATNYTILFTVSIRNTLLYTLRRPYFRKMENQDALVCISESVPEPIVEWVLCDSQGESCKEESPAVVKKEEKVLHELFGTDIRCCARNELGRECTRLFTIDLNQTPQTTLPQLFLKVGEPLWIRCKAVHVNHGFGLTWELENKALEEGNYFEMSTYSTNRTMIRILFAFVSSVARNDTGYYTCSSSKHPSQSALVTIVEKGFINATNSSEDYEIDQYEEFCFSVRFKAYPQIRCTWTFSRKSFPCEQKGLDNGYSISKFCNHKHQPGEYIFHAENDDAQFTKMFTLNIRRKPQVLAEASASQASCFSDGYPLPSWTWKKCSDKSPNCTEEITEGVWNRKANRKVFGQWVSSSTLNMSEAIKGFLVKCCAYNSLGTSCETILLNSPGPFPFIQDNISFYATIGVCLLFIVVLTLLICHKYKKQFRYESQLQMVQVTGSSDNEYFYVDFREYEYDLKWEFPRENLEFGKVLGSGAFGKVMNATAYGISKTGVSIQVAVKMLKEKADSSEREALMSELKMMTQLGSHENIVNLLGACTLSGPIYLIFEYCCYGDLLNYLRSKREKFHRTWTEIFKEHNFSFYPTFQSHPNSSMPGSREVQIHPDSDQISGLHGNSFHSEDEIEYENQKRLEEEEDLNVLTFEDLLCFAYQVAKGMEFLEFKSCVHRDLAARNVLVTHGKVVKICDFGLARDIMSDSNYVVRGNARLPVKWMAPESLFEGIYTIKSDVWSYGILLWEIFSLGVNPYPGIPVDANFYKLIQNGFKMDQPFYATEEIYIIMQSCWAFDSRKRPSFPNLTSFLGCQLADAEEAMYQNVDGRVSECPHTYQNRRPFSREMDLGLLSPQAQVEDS

MOLM-13 [12] = assay: Induction of apoptosis in human MOLM13 cells assessed as late apoptotic cells at 2.5 uM measured after 24 hrs by Annexin V-FITC/PI staining based flow cytometry (reference value: 1.94%); format: functional
MOLM-13 [13] = assay: Induction of apoptosis in human MOLM13 cells assessed as early apoptotic cells at 10 uM measured after 24 hrs by Annexin V-FITC/PI staining based flow cytometry (reference value: 3.38%); format: functional
[14] = target: Cyclin-dependent kinase 5 (Homo sapiens) (UniProt Q00535); assay: Inhibition of CDK5 in human MOLM13 cells assessed as increase in caspase3/7 activity at 2.5 to 10 uM measured after 24 hrs by caspase-3/7 glo assay; format: cell-based
Procedure, shortened: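 MOLM-13 cells treated 24 h; caspase-3/7 activity measured with […]; at least two independent experiments, values given as mean.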

[15] = target: Cyclin-dependent kinase 5 (Homo sapiens) (UniProt Q00535); assay: Inhibition of CDK5 in human MOLM13 cells assessed as decrease in phosphorylated RB protein level at 5 to 10 uM measured after 24 hrs incubation by Western blot analysis; format: cell-based; procedure, shortened: as §1
[16] = target: Cyclin-dependent kinase 5 (Homo sapiens) (UniProt Q00535); assay: Inhibition of CDK5 in human MOLM13 cells assessed as decrease in phosphorylated Akt protein level at 5 to 10 uM measured after 24 hrs incubation by Western blot analysis; format: cell-based; procedure, shortened: as §1
MV4-11 [17] = assay: Cell cycle arrest in human MV4-11 cells assessed as accumulation at G1 phase at 2.5 to 10 uM measured after 24 hrs by propidium iodide staining based flow cytometry analysis; format: functional
Procedure, shortened: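 MV4-11 cells treated 24 h at 2.5 and 10 μM; cell-cycle phase distribution (sub-G1, G1, S, G2/M) by flow cytometry; at least two independent experiments, numerical data as mean value.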

[18] = target: Cyclin-dependent kinase 5 (Homo sapiens) (UniProt Q00535); assay: Inhibition of CDK5 in human MV4-11 cells assessed as decrease in phosphorylated Akt protein level at 5 to 10 uM measured after 24 hrs incubation by Western blot analysis; format: cell-based; procedure, shortened: as §1
[19] = target: Cyclin-dependent kinase 5 (Homo sapiens) (UniProt Q00535); assay: Inhibition of CDK5 in human MV4-11 cells assessed as decrease in FAK phosphorylation at S732 measured after 24 hrs by Western blot analysis; format: cell-based
Procedure, shortened: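 MV4-11 AML cells incubated 24 h with compound across a concentration series; cellular CDK5 activity followed by Western blot of FAK phosphorylation at Ser732.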

[20] = target: Cyclin-dependent kinase 5 (Homo sapiens) (UniProt Q00535); assay: Inhibition of CDK5 in human MOLM13 cells assessed as increase in cleaved caspase 3 level at 5 to 10 uM measured after 24 hrs by western blot analysis; format: cell-based; procedure, shortened: as §1
[21] = target: Cyclin-dependent kinase 5 (Homo sapiens) (UniProt Q00535); assay: Inhibition of CDK5 in human MOLM13 cells assessed as increase in cleaved caspase 7 level at 5 to 10 uM measured after 24 hrs by western blot analysis; format: cell-based; procedure, shortened: as §1
[22] = target: Cyclin-dependent kinase 5 (Homo sapiens) (UniProt Q00535); assay: Inhibition of CDK5 in human MOLM13 cells assessed as decrease in p21CIP1 level at 5 to 10 uM measured after 24 hrs by western blot analysis; format: cell-based
[23] = target: Cyclin-dependent kinase 5 (Homo sapiens) (UniProt Q00535); assay: Inhibition of CDK5 in human MV4-11 cells assessed as FAK phosphorylation at S732 at 5 to 10 uM measured after 24 hrs by Western blot analysis
MOLM-13 (Homo sapiens) = assay: Cell cycle arrest in human MOLM-13 cells assessed as accumulation at sub G1 phase at 10 uM measured after 24 hrs by propidium iodide staining based flow cytometry analysis

NS(=O)(=O)c1cccc(Nc2ncc3c(n2)CCCC3)c1
Activity [1]: Active
Activity [2]: Active
inhibition [3]: Active
inhibition [4]: Active
inhibition [5]: 95%
Ki (CDK2/Cyclin A2): 270 nM
Ki [6]: 160 nM
Ki [7]: 2610 nM
Ki [8]: > 5000 nM
Ki [9]: 1000 nM
Ki (CDK7/Cyclin H/MNAT1): > 5000 nM
GI50 (MV4-11 [10]): 2550 nM
IC50 [11]: 1480 nM
Activity (MOLM-13 [12]): 3.43%
Activity (MOLM-13 [13]): 18.34%
Activity [14]: Active
inhibition [15]: Active
inhibition [16]: Active
Activity (MV4-11 [17]): Active
inhibition [18]: Active
inhibition [19]: Dose-dependent effect
Activity [20]: Active
Activity [21]: Active
inhibition [22]: Active
inhibition [23]: inactive
Activity (MOLM-13 (Homo sapiens)): Active

Cc1cccc(Nc2ncc3c(n2)CCCC3)c1
Activity [1]: Active
Activity [2]: Active
inhibition [3]: Active
inhibition [4]: Active
inhibition [5]: 72%
Ki (CDK2/Cyclin A2): 3320 nM
Ki [6]: 800 nM
Ki [7]: 2360 nM
Ki [8]: > 5000 nM
Ki [9]: > 5000 nM
Ki (CDK7/Cyclin H/MNAT1): > 5000 nM
GI50 (MV4-11 [10]): 3290 nM
IC50 [11]: > 10000 nM
Activity (MOLM-13 [12]): 2.68%
Activity (MOLM-13 [13]): 30.11%
Activity [14]: Active
inhibition [15]: Active
inhibition [16]: Active
Activity (MV4-11 [17]): Active
inhibition [18]: Active
inhibition [19]: Dose-dependent effect
Activity [20]: Active
Activity [21]: Active
inhibition [22]: Active
inhibition [23]: inactive
Activity (MOLM-13 (Homo sapiens)): Active
